Experimental data as given in ChEMBL document CHEMBL1255391, “Rates and mechanisms of resistance development in Mycobacterium tuberculosis to a novel diarylquinoline ATP synthase inhibitor” (2010).
In brackets after ≈: the same amount, converted by molar mass.

What was measured:
Format in all cases: functional
[1] = system: Mycobacterium tuberculosis; test: Antimicrobial activity against drug-susceptible Mycobacterium tuberculosis isolate 4 expressing wild type atpE Asp28Pro mutant selected after 10 times MIC drug exposure
In short: (§1)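 Each resistant mutant clone (one colony picked per independent fluctuation culture selected on drug agar) is suspended in PBS, sonicated and applied by 96-pin replicator. Nonselective and rifampin control plates are included. Plates are read after 4 weeks; MIC is the lowest concentration with no visible growth.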

[2] = system: Mycobacterium tuberculosis; test: Antimicrobial activity against multidrug-resistant Mycobacterium tuberculosis isolate 5 expressing wild type atpE and F0 operon selected after 10 times MIC drug exposure; in short: as §1
[3] = system: Mycobacterium tuberculosis; test: Antimicrobial activity against multidrug-resistant Mycobacterium tuberculosis H37Rv
[4] = system: Mycobacterium tuberculosis; test: Antimicrobial activity against drug-susceptible Mycobacterium tuberculosis isolate 4 expressing wild type atpE Glu61Asp mutant selected after 30 times MIC drug exposure; in short: as §1
[5] = system: Mycobacterium tuberculosis; test: Antimicrobial activity against drug-susceptible Mycobacterium tuberculosis isolate 6 expressing wild type atpE Glu61Asp mutant selected after 30 times MIC drug exposure; in short: as §1
[6] = system: Mycobacterium tuberculosis; test: Antimicrobial activity against drug-susceptible Mycobacterium tuberculosis isolate 6 expressing wild type atpE Ala63Pro mutant selected after 30 times MIC drug exposure; in short: as §1
[7] = system: Mycobacterium tuberculosis; test: Antimicrobial activity against drug-susceptible Mycobacterium tuberculosis H37Rv expressing wild type atpE Ala63Pro mutant selected after 30 times MIC drug exposure; in short: as §1
[8] = system: Mycobacterium tuberculosis; test: Antimicrobial activity against multidrug-resistant Mycobacterium tuberculosis isolate 5 expressing wild type atpE Ile66Met mutant selected after 30 times MIC drug exposure; in short: as §1
[9] = system: Mycobacterium tuberculosis; test: Antimicrobial activity against multidrug-resistant Mycobacterium tuberculosis isolate 5 expressing wild type atpE Ala63Pro mutant selected after 10 times MIC drug exposure; in short: as §1
[10] = system: Mycobacterium tuberculosis; test: Antimicrobial activity against multidrug-resistant Mycobacterium tuberculosis isolate 5 expressing wild type atpE selected after 10 times MIC drug exposure; in short: as §1
[11] = system: Mycobacterium tuberculosis; test: Antimicrobial activity against multidrug-resistant Mycobacterium tuberculosis isolate 3 expressing wild type atpE and F0 operon selected after 30 times MIC drug exposure; in short: as §1
[12] = system: Mycobacterium tuberculosis; test: Antimicrobial activity against multidrug-resistant Mycobacterium tuberculosis isolate 3 expressing wild type atpE selected after 30 times MIC drug exposure; in short: as §1
[13] = system: Mycobacterium tuberculosis; test: Antimicrobial activity against multidrug-resistant Mycobacterium tuberculosis isolate 3 expressing wild type atpE and ATP synthase selected after 10 times MIC drug exposure; in short: as §1
[14] = system: Mycobacterium tuberculosis; test: Antimicrobial activity against multidrug-resistant Mycobacterium tuberculosis isolate 3 expressing wild type atpE and F0 operon selected after 10 times MIC drug exposure; in short: as §1
[15] = system: Mycobacterium tuberculosis; test: Antimicrobial activity against multidrug-resistant Mycobacterium tuberculosis isolate 3 expressing wild type atpE selected after 10 times MIC drug exposure; in short: as §1
[16] = system: Mycobacterium tuberculosis; test: Antimicrobial activity against multidrug-resistant Mycobacterium tuberculosis isolate 2 expressing wild type atpE selected after 10 times MIC drug exposure; in short: as §1
[17] = system: Mycobacterium tuberculosis; test: Antimicrobial activity against multidrug-resistant Mycobacterium tuberculosis isolate 2 expressing atpE Glu61Asp mutant selected after 10 times MIC drug exposure; in short: as §1
[18] = system: Mycobacterium tuberculosis; test: Antimicrobial activity against multidrug-resistant Mycobacterium tuberculosis isolate 2 expressing atpE Ala28Val mutant selected after 10 times MIC drug exposure; in short: as §1
[19] = system: Mycobacterium tuberculosis; test: Antimicrobial activity against multidrug-resistant Mycobacterium tuberculosis isolate 1 expressing atpE Glu63Asp mutant selected after 30 times MIC drug exposure; in short: as §1
[20] = system: Mycobacterium tuberculosis; test: Antimicrobial activity against multidrug-resistant Mycobacterium tuberculosis isolate 1 expressing wild type atpE selected after 10 times MIC drug exposure; in short: as §1
[21] = system: Mycobacterium tuberculosis; test: Antimicrobial activity against multidrug-resistant Mycobacterium tuberculosis isolate 1 expressing atpE Glu61Asp mutant selected after 10 times MIC drug exposure; in short: as §1
[22] = system: Mycobacterium tuberculosis; test: Antimicrobial activity against drug-susceptible Mycobacterium tuberculosis isolate 4 expressing wild type atpE Glu61Asp mutant selected after 10 times MIC drug exposure; in short: as §1

Q: Which results are given for `COc1nc2ccc(Br)cc2cc1[C@@H](c1ccccc1)[C@@](O)(CCN(C)C)c1cccc2ccccc12` [BEDAQUILINE]?
A: MIC [1]: 0.3 µg/mL (≈ 0.54 µM); MIC [2]: 0.48 µg/mL (≈ 0.864 µM); MIC [3]: 0.03 µg/mL (≈ 0.054 µM); MIC [4]: 0.48 µg/mL (≈ 0.864 µM); MIC [5]: 0.48 µg/mL (≈ 0.864 µM); MIC [6]: 0.9 µg/mL (≈ 1.62 µM); MIC [7]: 3.84 µg/mL (≈ 6.91 µM); MIC [8]: 0.9 µg/mL (≈ 1.62 µM); MIC [9]: 0.24 µg/mL (≈ 0.432 µM); MIC [10]: 0.12 µg/mL (≈ 0.216 µM); MIC [11]: 0.9 µg/mL (≈ 1.62 µM); MIC [12]: 0.48 µg/mL (≈ 0.864 µM); MIC [13]: 0.9 µg/mL (≈ 1.62 µM); MIC [14]: 0.9 µg/mL (≈ 1.62 µM); MIC [15]: 0.9 µg/mL (≈ 1.62 µM); MIC [16]: 0.12 µg/mL (≈ 0.216 µM); MIC [17]: 0.24 µg/mL (≈ 0.432 µM); MIC [18]: 0.48 µg/mL (≈ 0.864 µM); MIC [19]: 1.92 µg/mL (≈ 3.46 µM); MIC [20]: 0.12 µg/mL (≈ 0.216 µM); MIC [21]: 0.48 µg/mL (≈ 0.864 µM); MIC [22]: 0.96 µg/mL (≈ 1.73 µM)
